Data from ChEMBL document CHEMBL1255289, “In vitro antifungal activities of isavuconazole (BAL4815), voriconazole, and fluconazole against 1,007 isolates of zygomycete, Candida, Aspergillus, Fusarium, and Scedosporium species” (2008).
Values after ≈ are worked out from the molar mass of the structure shown.

Experiments:
Type in all cases: functional
Aspergillus terreus = assay: Antifungal activity against Aspergillus terreus isolates after 48 hrs by CLSI M38-A procedure based assay
Procedure, shortened: (§1)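 Aspergillus isolates tested by CLSI M38-A broth microdilution at final 0.015–16 µg/ml and 35°C. Plates were read macroscopically at 48 h. The MIC was the lowest concentration producing complete inhibition of growth (MIC-0).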

Aspergillus fumigatus = assay: Antifungal activity against Aspergillus fumigatus isolates after 48 hrs by CLSI M38-A procedure based assay; procedure, shortened: as §1
Aspergillus flavus = assay: Antifungal activity against Aspergillus flavus isolates after 48 hrs by CLSI M38-A procedure based assay; procedure, shortened: as §1
Aspergillus niger = assay: Antifungal activity against Aspergillus niger isolates after 48 hrs by CLSI M38-A procedure based assay; procedure, shortened: as §1
Aspergillus sp. = assay: Antifungal activity against Aspergillus sp. isolates after 48 hrs by CLSI M38-A procedure based assay; procedure, shortened: as §1
Candida parapsilosis = assay: Antifungal activity against Candida parapsilosis isolates after 48 hrs by CLSI M27-A2 procedure based assay
Procedure, shortened: (§2)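 Candida isolates tested by CLSI M27-A2 broth microdilution at final 0.015–16 µg/ml, or 0.125–128 µg/ml for the comparator azole. Incubation was at 35°C with a visual read at 48 h. MIC-2 was the lowest concentration giving a prominent turbidity drop, about 50% growth inhibition.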

Candida albicans = assay: Antifungal activity against Candida albicans isolates after 48 hrs by CLSI M27-A2 procedure based assay; procedure, shortened: as §2
Mucor [1] = assay: Antifungal activity against Mucor isolates assessed as lowest compound concentration that produced complete inhibition of microbial growth after 24 hrs by CLSI M38-A procedure based assay
Procedure, shortened: (§3)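 Zygomycete isolates subcultured on potato dextrose or Sabouraud agar, then tested by CLSI M38-A broth microdilution. Drugs were serially diluted in plates at final 0.015–16 µg/ml and incubated at 35°C. Plates were read by eye at 24 h. MIC-0 was the lowest concentration giving complete growth inhibition.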

Mucor [2] = assay: Antifungal activity against Mucor isolates assessed as lowest compound concentration that produced slight growth or approximately 25% of that of growth control after 24 hrs by CLSI M38-A procedure based assay
Procedure, shortened: (§4)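 Clinical isolates were kept at –70°C as spore suspensions in sterile water and subcultured on potato dextrose or Sabouraud agar before testing. Broth microdilution used DMSO stocks in trays stored at –70°C, with final drug 0.015–16 µg/ml.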

Rhizopus [3] = assay: Antifungal activity against Rhizopus isolates assessed as lowest compound concentration that produced complete inhibition of microbial growth after 24 hrs by CLSI M38-A procedure based assay; procedure, shortened: as §3
Rhizopus [4] = assay: Antifungal activity against Rhizopus isolates assessed as lowest compound concentration that produced slight growth or approximately 25% of that of growth control after 24 hrs by CLSI M38-A procedure based assay
Procedure, shortened: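 Rhizopus isolates tested by CLSI M38-A broth microdilution at final 0.015–16 µg/ml, 35°C, read by eye at 24 h.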

Absidia [5] = assay: Antifungal activity against Absidia isolates assessed as lowest compound concentration that produced complete inhibition of microbial growth after 24 hrs by CLSI M38-A procedure based assay; procedure, shortened: as §3
Absidia [6] = assay: Antifungal activity against Absidia isolates assessed as lowest compound concentration that produced slight growth or approximately 25% of that of growth control after 24 hrs by CLSI M38-A procedure based assay; procedure, shortened: as §4
Cunninghamella [7] = assay: Antifungal activity against Cunninghamella isolates assessed as lowest compound concentration that produced complete inhibition of microbial growth after 24 hrs by CLSI M38-A procedure based assay; procedure, shortened: as §3
Cunninghamella [8] = assay: Antifungal activity against Cunninghamella isolates assessed as lowest compound concentration that produced slight growth or approximately 25% of that of growth control after 24 hrs by CLSI M38-A procedure based assay; procedure, shortened: as §4
Syncephalastrum [9] = assay: Antifungal activity against Syncephalastrum isolates assessed as lowest compound concentration that produced complete inhibition of microbial growth after 24 hrs by CLSI M38-A procedure based assay; procedure, shortened: as §3
Syncephalastrum [10] = assay: Antifungal activity against Syncephalastrum isolates assessed as lowest compound concentration that produced slight growth or approximately 25% of that of growth control after 24 hrs by CLSI M38-A procedure based assay; procedure, shortened: as §4
Scedosporium apiospermum [11] = assay: Antifungal activity against Scedosporium apiospermum isolates assessed as lowest compound concentration that produced complete inhibition of microbial growth after 24 hrs by CLSI M38-A procedure based assay
Scedosporium apiospermum [12] = assay: Antifungal activity against Scedosporium apiospermum isolates assessed as lowest compound concentration that produced slight growth or approximately 25% of that of growth control after 24 hrs by CLSI M38-A procedure based assay
[13] = Lodderomyces parapsilosis, 48 h

With `C[C@@H](c1nc(-c2ccc(C#N)cc2)cs1)[C@](O)(Cn1cncn1)c1cc(F)ccc1F` [ISAVUCONAZOLE] the MFC50 (Aspergillus terreus) was 1 µg/mL (≈ 2.29 µM), the MFC90 (Aspergillus terreus) was 1 µg/mL (≈ 2.29 µM) and the MFC (Aspergillus terreus; Aspergillus terreus, 48 h) was 0.25 µg/mL (≈ 0.571 µM). The MIC50 (Aspergillus terreus; Aspergillus terreus, 48 h) was 1 µg/mL (≈ 2.29 µM), the MIC90 (Aspergillus terreus; Aspergillus terreus, 48 h) was 1 µg/mL (≈ 2.29 µM) and the MFC50 (Aspergillus fumigatus) was 1 µg/mL (≈ 2.29 µM). For the same compound, the MFC90 (Aspergillus fumigatus) was 1 µg/mL (≈ 2.29 µM), the MFC (Aspergillus fumigatus; Aspergillus fumigatus, 48 h) was 0.125 µg/mL (≈ 0.286 µM) and the MIC50 (Aspergillus fumigatus; Aspergillus fumigatus, 48 h) was 1 µg/mL (≈ 2.29 µM). The MIC90 (Aspergillus fumigatus; Aspergillus fumigatus, 48 h) was 1 µg/mL (≈ 2.29 µM), the MFC50 (Aspergillus flavus) was 1 µg/mL (≈ 2.29 µM) and the MFC90 (Aspergillus flavus) was 1 µg/mL (≈ 2.29 µM). It also gave an MFC (Aspergillus flavus; Aspergillus flavus, 48 h) of 0.5 µg/mL (≈ 1.14 µM), an MIC50 (Aspergillus flavus; Aspergillus flavus, 48 h) of 1 µg/mL (≈ 2.29 µM) and an MIC90 (Aspergillus flavus; Aspergillus flavus, 48 h) of 1 µg/mL (≈ 2.29 µM). It also gave an MFC50 (Aspergillus niger) of 1 µg/mL (≈ 2.29 µM), an MFC90 (Aspergillus niger) of 2 µg/mL (≈ 4.57 µM) and an MFC (Aspergillus niger; Aspergillus niger, 48 h) of 0.25 µg/mL (≈ 0.571 µM). For the same compound, the MIC50 (Aspergillus niger; Aspergillus niger, 48 h) was 1 µg/mL (≈ 2.29 µM), the MIC90 (Aspergillus niger; Aspergillus niger, 48 h) was 2 µg/mL (≈ 4.57 µM) and the MFC (Aspergillus sp.) was 0.25 µg/mL (≈ 0.571 µM). It also gave an MIC (Aspergillus sp.) of 0.25 µg/mL (≈ 0.571 µM), an MFC50 (Candida parapsilosis) of 4 µg/mL (≈ 9.14 µM) and an MFC90 (Candida parapsilosis) of 16 µg/mL (≈ 36.6 µM). It also gave an MFC (Candida parapsilosis; [13]) of 0.03 µg/mL (≈ 0.0686 µM), an MIC (Candida parapsilosis; [13]) of less than 0.015 µg/mL and an MIC50 (Candida parapsilosis; [13]) of less than 0.015 µg/mL. For the same compound, the MIC90 (Candida parapsilosis; [13]) was 0.03 µg/mL (≈ 0.0686 µM), the MFC50 (Candida albicans) was greater than 16 µg/mL and the MFC90 (Candida albicans) was greater than 16 µg/mL. The MFC (Candida albicans; Candida albicans, 48 h) was 0.03 µg/mL (≈ 0.0686 µM), the MIC50 (Candida albicans; Candida albicans, 48 h) was 0.03 µg/mL (≈ 0.0686 µM) and the MIC90 (Candida albicans; Candida albicans, 48 h) was less than 0.015 µg/mL. It also gave an MFC50 (Mucor [1]) of 8 µg/mL (≈ 18.3 µM), an MFC90 (Mucor [1]) greater than 16 µg/mL and an MFC (Mucor [1]; Mucor, 24 h) of 2 µg/mL (≈ 4.57 µM). The MIC50 (Mucor [1]; Mucor, 24 h) was 2 µg/mL (≈ 4.57 µM), the MIC90 (Mucor [1]; Mucor, 24 h) was 16 µg/mL (≈ 36.6 µM) and the MIC50 (Mucor [2]) was 1 µg/mL (≈ 2.29 µM). It also gave an MIC90 (Mucor [2]) of 8 µg/mL (≈ 18.3 µM), an MFC50 (Rhizopus [3]) of 4 µg/mL (≈ 9.14 µM) and an MFC90 (Rhizopus [3]) greater than 16 µg/mL. It also gave an MFC (Rhizopus [3]; Rhizopus, 24 h) of 1 µg/mL (≈ 2.29 µM), an MIC (Rhizopus [3]; Rhizopus, 24 h) of 1 µg/mL (≈ 2.29 µM) and an MIC50 (Rhizopus [3]; Rhizopus, 24 h) of 1 µg/mL (≈ 2.29 µM). The MIC90 (Rhizopus [3]; Rhizopus, 24 h) was 16 µg/mL (≈ 36.6 µM), the MIC (Rhizopus [4]) was 0.5 µg/mL (≈ 1.14 µM) and the MIC50 (Rhizopus [4]) was 0.5 µg/mL (≈ 1.14 µM). The MIC90 (Rhizopus [4]) was 4 µg/mL (≈ 9.14 µM), the MFC (Absidia [5]) was 4 µg/mL (≈ 9.14 µM) and the MIC (Absidia [5]) was 1 µg/mL (≈ 2.29 µM). The MIC (Absidia [6]) was 0.5 µg/mL (≈ 1.14 µM), the MFC (Cunninghamella [7]) was 16 µg/mL (≈ 36.6 µM) and the MIC (Cunninghamella [7]) was 2 µg/mL (≈ 4.57 µM). The MIC (Cunninghamella [8]) was 0.5 µg/mL (≈ 1.14 µM), the MFC (Syncephalastrum [9]) was 1 µg/mL (≈ 2.29 µM) and the MIC (Syncephalastrum [9]) was 0.25 µg/mL (≈ 0.571 µM). It also gave an MIC (Syncephalastrum [10]) of 0.125 µg/mL (≈ 0.286 µM), an MFC50 (Scedosporium apiospermum [11]) of 8 µg/mL (≈ 18.3 µM) and an MFC90 (Scedosporium apiospermum [11]) greater than 16 µg/mL. The MFC (Scedosporium apiospermum [11]; Scedosporium apiospermum, 24 h) was 2 µg/mL (≈ 4.57 µM), the MIC50 (Scedosporium apiospermum [11]; Scedosporium apiospermum, 24 h) was 4 µg/mL (≈ 9.14 µM) and the MIC90 (Scedosporium apiospermum [11]; Scedosporium apiospermum, 24 h) was 4 µg/mL (≈ 9.14 µM). It also gave an MIC50 (Scedosporium apiospermum [12]) of 1 µg/mL (≈ 2.29 µM).
